Vif imaging = inhibitors of HIV Vif; 340,000 compounds, 0.35% hits; AID 602346; inhibition, % at 7.49 µM; HEK293T cells, Vif self-association by quenched fluorescence, imaging, 24 h; in the data active = inhibition above about 50%, passing the limit was not always enough
CaV13 FRET inh = Disruptors of the CACNA1D IQ motif to Ca2+-dependent inactivation inhibitor domain association, primary screening, Förster resonance energy transfer in intact living …; inhibition, % at 12.3 µM; 340,000 compounds, 0.098% hits; HEK cells, CFP/YFP FRET ICDI-IQ, plate reader, 10 min; percent FRET-ratio fall versus neutral wells;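 active = mean replicate inhibition of at least 30% and at least 1% of replicates passing that level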
SR-BI HDL uptake = mouse SR-BI HDL lipid transfer inhibition | Q61009 | ldlA[mSR-BI] CHO cells, DiI-HDL uptake fluorescence, 3 h | inhibition, % at 12.5 µM | 320,000 compounds, 0.96% hits | AID 488896;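 active = mean replicate inhibition of at least 70% and a set share of replicates each scoring 70 or more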
V-ATPase pHluor = yeast V-ATPase proton transport regulation by pHLuorin; S. cerevisiae, pHLuorin cytosolic pH fluorescence; response, % at 10 µM; 350,000 compounds, 0.37% hits; in the data active = response mostly above about 7.3%, no sharp cut-off; inactive = mostly below about 5.4%; also: actives read high
NTR1 agonist = NTR1 (human) agonism. NTR1-U2OS beta-arrestin-GFP spot imaging, agonist mode. P30989. 330,000 compounds, 0.17% hits. activation, % at 20 µM;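 active = activation at or above 40% of the spot to cytoplasm intensity ratio, with at least 20 cells analyzed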
Target sequence (P30989 whole entry, looked up): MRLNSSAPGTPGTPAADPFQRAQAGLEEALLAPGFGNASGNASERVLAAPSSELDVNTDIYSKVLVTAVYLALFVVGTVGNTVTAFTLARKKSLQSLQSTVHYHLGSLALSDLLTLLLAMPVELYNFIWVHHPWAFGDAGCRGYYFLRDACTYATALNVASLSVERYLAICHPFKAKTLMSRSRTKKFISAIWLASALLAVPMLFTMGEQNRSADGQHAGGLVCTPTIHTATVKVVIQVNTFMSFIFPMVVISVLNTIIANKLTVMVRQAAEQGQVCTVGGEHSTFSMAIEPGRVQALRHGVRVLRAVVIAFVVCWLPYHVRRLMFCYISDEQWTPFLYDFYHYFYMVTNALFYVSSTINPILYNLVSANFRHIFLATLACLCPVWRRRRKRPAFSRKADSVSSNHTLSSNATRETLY
SR-BI DiI-HDL act = activators of SR-BI mediated HDL lipid uptake | AID 504775 | activation, % at 12.5 µM | 320,000 compounds, 0.096% hits | CHO ldlA[mSR-BI] cells, DiI-HDL uptake fluorescence, 3 h; 100 = double the neutral-control signal;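 active = mean replicate activation of at least 60% and every replicate at or above 60%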
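Test system: SR-BI-overexpressing, LDLR-lacking CHO cells. Measured by: DiI fluorescence, bottom read. Medium: Ham's F12 with 0.5% BSA, HEPES 25 mM, pH 7.4. Timing: 3 h uptake period with compound, 37 °C.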
Hits are given with their value; – = inactive; · = no result given; + = active, no number. Only some compounds are listed: those with a hit (about 1.7% of all), similar ones and a draw of the others.

SMILES	Vif imaging	CaV13 FRET inh	SR-BI HDL uptake	V-ATPase pHluor	NTR1 agonist	SR-BI DiI-HDL act
CC(=O)c1sc(N/N=C\c2ccc(N(C)C)cc2)nc1C	–	+	–	–	–	–
Cc1cccc(-c2cc(C(=O)Nc3c(C)n(C)n(-c4ccccc4)c3=O)c3ccccc3n2)c1	–	·	–	–	–	–
CCCC(=O)Nc1ccc(S(=O)(=O)N2CCC(c3nc4ccccc4[nH]3)CC2)cc1	–	–	–	19.9	–	–
COc1ccccc1NC(=O)c1ccc2[nH]c(C)c(C)c2c1	–	–	80.5	–	–	–
CSc1cccc(NC(=O)/C=C/c2ccc(Cl)cc2)c1	–	–	–	–	–	–
Cc1ccc(S(=O)(=O)Nc2ccccc2F)cc1C(=O)NNC(=O)c1ccccc1O	–	–	–	–	–	–
Cc1ccccc1Oc1nc2ccccn2c(=O)c1/C=C(\C#N)C(=O)Nc1c(C)n(C)n(-c2ccccc2)c1=O	–	–	–	–	–	–
Cc1ccc(-n2c(C)cc(C)c(C#N)c2=O)cc1C	–	–	–	–	–	–
CC(C)=C[C@H]1C[C@H](C)[C@H]2CC[C@H](C)c3c(O[C@@H]4O[C@@H](C)[C@@H](O)[C@@H](O)[C@@H]4O)c(O)c(C)c1c32	–	·	·	·	·	·
Cc1ccccc1NC(=O)CSc1nc(Nc2ccccc2)nc(N2CCOCC2)n1	–	–	81	–	–	–
CCCc1nc2ccc(NC(=O)NCCC(=O)OCC)cc2c(=O)n1Cc1ccc(Cl)cc1	–	–	72	–	–	–
CC(C)N1CCc2c(sc(NC(=O)c3ccc4ccccc4c3)c2C(N)=O)C1	–	·	–	–	–	–
COc1ccc(C(=O)Nc2ccc(NC(=O)c3cccc(F)c3)cn2)cc1	–	–	76	–	–	–
O=C(C1=NN(c2ccccc2)C2C(=O)N(c3ccccc3)C(=O)C12)c1ccccc1 (stereo not given)	–	+	–	–	–	–
COc1cccc(/C=N/NC(=O)c2cc3c(OC)cccc3[nH]2)c1OC	–	–	·	–	–	·
CCOc1ccc2nc(NCCNC(=O)CC)c(C#N)cc2c1	–	33.1	–	–	–	–
CN(c1ccccc1)c1ccc(/C=C/[N+](=O)[O-])cc1	–	–	–	–	·	–
CCc1ccc(/C(C)=N/Nc2cc(Cl)nc(C)n2)cc1	–	–	79	–	–	–
CN1CCN(C2CCN(c3cccc(Cl)c3)CC2)CC1CCO (stereo not given)	–	–	–	–	–	–
Cn1cc([N+](=O)[O-])c(C(=O)Nc2cc(Oc3cccnc3)cc([N+](=O)[O-])c2)n1	·	·	·	·	–	·
Cc1cc(-c2nc3cccnc3s2)ccc1NS(=O)(=O)c1cccs1	–	+	–	–	–	–
O=C(NN1C(=O)C2C3c4ccccc4C(c4ccccc43)C2C1=O)C1CC1 (stereo not given)	–	–	–	–	–	–
COc1ccc(-n2c(SCC(=O)N3CCCCC3C)nnc2-c2cccnc2)cc1 (stereo not given)	–	–	–	–	–	116.7
O=C(NN=Cc1ccccc1OC(F)F)c1ccc(NS(=O)(=O)c2cccs2)cc1	–	–	82	–	–	–
CCCNC(=S)Nc1cc2oc3ccccc3c2cc1OC	–	·	89	–	–	–
SMILES	Vif imaging	CaV13 FRET inh	SR-BI HDL uptake	V-ATPase pHluor	NTR1 agonist	SR-BI DiI-HDL act
Cc1ccc2nc(-c3ccccc3)nn2c1	–	–	–	–	·	–
Cc1ccc(NC(=O)c2cc(C(=O)c3cc(Cl)ccc3O)cn(-c3ccc(C)cc3)c2=O)cc1	–	–	83.0	–	–	–
Oc1ccccc1/C=N/Nc1nccnc1Cl	–	–	–	–	–	–
CCOc1ccc(C(=O)c2cc([N+](=O)[O-])ccc2N2CCOCC2)cc1	74	–	–	–	·	–
Cc1ccc(S(=O)(=O)CC(=O)Nc2nnc(C(C)C)s2)cc1	58	–	–	–	–	–
CSc1ncccc1C(=O)Nc1nc2c(C)cccc2s1	·	–	73.5	–	–	–
COc1cc2c3nnc(-c4ccc(F)cc4)c-3cn(Cc3ccc(F)cc3)c2cc1OC	94	–	–	–	84	–
CCOC(=O)C1=C(C(=O)OCC)C2N(Cc3ccc(C(F)(F)F)cc3)c3ccccc3[C@@]23C[C@@H](C(=O)OC)N(S(=O)(=O)c2cccs2)C3=N1 (stereo not given in full)	·	–	·	·	·	·
O=C(Nc1nc(-c2ccncc2)cs1)c1ccc(S(=O)(=O)N2CCOCC2)cc1	–	–	–	–	–	–
COCCCNC(=O)c1ccc(Cn2c(=O)c3ccccc3n(Cc3ccccc3C)c2=O)cc1	–	–	–	–	–	–
O=C(CCC(=O)NCCCc1ccccc1)NCCCc1ccccc1	–	–	–	–	–	62
CC(C)C(NC(=O)C12CC3CC(CC(C3)C1)C2)C(=O)N/N=C/C1=C(N2CCOCC2)C(=C\c2cccc([N+](=O)[O-])c2)/CC1 (stereo not given)	–	–	84.8	–	–	–
Cc1ccccc1C(=O)Nc1cccc(C(=O)N/N=C/c2cc(Cl)cc([N+](=O)[O-])c2O)c1	–	–	102	–	–	–
COc1cc(OC)cc(C2=Cc3ccccc3C(CC(=O)c3ccco3)N2c2ccc(-c3cncnc3)cc2)c1 (stereo not given)	·	–	·	·	·	·
O=C(O)c1cn[nH]c1-c1cccc([N+](=O)[O-])c1	–	–	–	–	–	–
COc1ccc(S(=O)(=O)NCC(=O)N(CC(=O)NCC2CCCO2)Cc2ccccc2)cc1 (stereo not given)	71	–	–	–	–	–
O=c1ccn([C@@H]2O[C@H](CNCc3ccc(-n4cccn4)cc3)[C@@H](O)[C@H]2O)c(=O)[nH]1	96	–	–	–	·	–
COc1ccccc1N=C1SC(C(=O)Nc2ccc(F)cc2)CC(=O)N1C (stereo not given)	–	·	–	–	–	–
CCN=C1NC(c2ccc(C(F)(F)F)cc2)C(C(=O)OC)=C(C)N1Cc1ccccc1C(F)(F)F (stereo not given)	·	–	·	·	·	·
COc1ccc(CC2NCCC3=CC(=O)CCC32)cc1O (stereo not given)	145.5	–	–	–	–	–
Cc1ccc(N=C2NC(=O)C(CC(=O)O)S2)cc1 (stereo not given)	–	–	–	22	–	–
O=C(COC(=O)/C=C/c1ccc([N+](=O)[O-])cc1)NNC(=O)c1ccccc1	–	–	–	–	–	–
CC1CCCN(c2sc(S(C)(=O)=O)nc2S(=O)(=O)c2ccc(Cl)cc2)C1 (stereo not given)	–	–	–	–	–	–
OC(c1cc(C(F)(F)F)nc2c(Cl)cc(Cl)cc12)C1CCCCN1 (stereo not given)	–	–	–	–	–	66
COCCn1c(COc2ccccc2)nnc1SCC(N)=O	60.3	–	–	–	·	–
CCc1cc(=O)oc2cc3occ(-c4ccc(OC)c(F)c4)c3cc12	–	–	76	–	–	–
Cc1cc2oc(=O)cc(-c3ccccc3)c2c(C)c1-c1ccc(C#N)cc1	–	–	81.8	–	–	–
COc1cccc(NC(=O)c2ccc3c(c2)CCN3S(C)(=O)=O)c1	–	–	71	–	–	–
Cc1ccc(S(=O)(=O)/C(C#N)=C/c2c(N3CCCCC3)nc3ccccn3c2=O)cc1	–	–	·	–	–	·

Source: PubChem BioAssay
